For 9 compounds, Activity and EC50 results are on record in ChEMBL document CHEMBL3351764, “Design, synthesis and biological activity of flavonoid derivatives as selective agonists for neuromedin U 2 receptor” (Bioorg Med Chem, 2014).

Structures are written as SMILES. Calls of active or inactive are those of the source. The calls are words filed in the database; no cut-off is given here.

Assay [1] has as its target Melanin-concentrating hormone receptor 1 (Homo sapiens) (UniProt Q99705). The assay can be described thus: Agonist activity at human MCH1 receptor at 100 uM to 5 mM.
In assay [2] the target is D(1A) dopamine receptor (Homo sapiens) (UniProt P21728). Briefly: Agonist activity at human D1 receptor at 100 uM to 5 mM.
For assay [3], the target named is T1, Parathyroid hormone/parathyroid hormone-related peptide receptor (Homo sapiens) (UniProt Q03431).
T1 sequence (whole entry): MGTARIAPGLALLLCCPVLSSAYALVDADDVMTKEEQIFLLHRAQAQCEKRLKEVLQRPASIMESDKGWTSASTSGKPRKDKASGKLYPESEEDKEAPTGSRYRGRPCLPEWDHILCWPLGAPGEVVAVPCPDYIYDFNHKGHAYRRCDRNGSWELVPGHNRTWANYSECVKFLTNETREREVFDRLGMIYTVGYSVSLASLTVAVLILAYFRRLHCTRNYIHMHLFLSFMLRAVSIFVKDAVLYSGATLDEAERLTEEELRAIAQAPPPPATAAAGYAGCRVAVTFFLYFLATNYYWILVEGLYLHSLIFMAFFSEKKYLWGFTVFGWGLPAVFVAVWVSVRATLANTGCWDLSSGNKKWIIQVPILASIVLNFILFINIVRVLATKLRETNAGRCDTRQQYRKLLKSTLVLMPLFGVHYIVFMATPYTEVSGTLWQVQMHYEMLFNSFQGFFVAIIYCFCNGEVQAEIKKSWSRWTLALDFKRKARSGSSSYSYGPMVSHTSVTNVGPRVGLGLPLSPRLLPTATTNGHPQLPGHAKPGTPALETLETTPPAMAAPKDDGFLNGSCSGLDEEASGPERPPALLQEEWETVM
The assay can be described thus: Agonist activity at human PTH receptor at 100 uM to 5 mM.

In assay [4] the target is Adrenocorticotropic hormone receptor (Mus musculus) (UniProt Q64326). The assay can be described thus: Agonist activity at mouse MC2 receptor at 100 uM to 5 mM.
Assay [5] concerns the target Melanocyte-stimulating hormone receptor (Mus musculus) (UniProt Q01727). The assay can be described thus: Agonist activity at mouse MC1 receptor at 100 uM to 5 mM.
Assay [6] concerns the target T2, Neuropeptide Y receptor type 5 (Homo sapiens) (UniProt Q15761).
T2 sequence (whole entry): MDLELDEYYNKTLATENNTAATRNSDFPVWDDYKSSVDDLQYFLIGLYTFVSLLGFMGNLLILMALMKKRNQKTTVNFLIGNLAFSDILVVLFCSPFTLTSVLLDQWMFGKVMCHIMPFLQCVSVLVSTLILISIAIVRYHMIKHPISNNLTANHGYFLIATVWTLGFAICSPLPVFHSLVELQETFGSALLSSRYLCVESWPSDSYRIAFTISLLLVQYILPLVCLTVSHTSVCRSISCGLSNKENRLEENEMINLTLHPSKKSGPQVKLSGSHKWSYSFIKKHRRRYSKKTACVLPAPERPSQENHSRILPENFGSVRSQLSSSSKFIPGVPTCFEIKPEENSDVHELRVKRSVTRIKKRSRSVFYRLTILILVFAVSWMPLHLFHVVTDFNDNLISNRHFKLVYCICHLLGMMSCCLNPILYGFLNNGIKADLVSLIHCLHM
Briefly: Agonist activity at human NPY5 receptor at 100 uM to 5 mM.

The target in assay [7] is T3, C5a anaphylatoxin chemotactic receptor 1 (Homo sapiens) (UniProt P21730).
T3 sequence (whole entry): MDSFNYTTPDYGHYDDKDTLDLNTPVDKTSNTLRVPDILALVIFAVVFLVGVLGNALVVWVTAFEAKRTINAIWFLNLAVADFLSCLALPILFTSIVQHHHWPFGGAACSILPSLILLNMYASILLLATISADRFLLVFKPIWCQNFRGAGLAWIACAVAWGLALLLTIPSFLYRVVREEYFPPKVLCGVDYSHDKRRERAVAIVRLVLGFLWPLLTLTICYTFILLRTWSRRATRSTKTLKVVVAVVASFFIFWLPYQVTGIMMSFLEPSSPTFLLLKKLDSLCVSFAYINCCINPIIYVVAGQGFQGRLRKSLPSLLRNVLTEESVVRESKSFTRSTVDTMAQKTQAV
Briefly: Agonist activity at human C5a receptor at 100 uM to 5 mM.

In assay [8] the target is Melanocortin receptor 3 (Mus musculus) (UniProt P33033). Briefly: Agonist activity at mouse MC3 receptor at 100 uM to 5 mM.
Assay [9] addresses Melanocortin receptor 5 (Mus musculus) (UniProt P41149). The assay can be described thus: Agonist activity at mouse MC5 receptor at 100 uM to 5 mM.
The target of another assay is Neuromedin-U receptor 2 (Homo sapiens, UniProt Q9GZQ4). Briefly: Agonist activity at human NMU2R transfected in HEK293 cells after 7 hrs by luciferase reporter gene assay. In kind it is cell-based. Summed up:
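HEK-293 cells were stably co-transfected with a reporter gene construct and human NMU2R cDNA in pcDNA3.1(+), maintained under G418 selection at 37 °C in 5% CO2, then seeded and incubated overnight. Compounds were added at various concentrations for 7 h at 37 °C, followed by Bright-Glo luciferase read-out. Forskolin and NMU served as positive controls. EC50 was fitted by four-parameter logistic regression; means ± SEM of three independent experiments.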
In general terms: Reporter assays use an easily measured gene product as a stand-in for the process of interest.

For assay [10], the target named is Adrenocorticotropic hormone receptor (Homo sapiens) (UniProt Q01718). Briefly: Agonist activity at human MC2 receptor at 100 uM to 5 mM.
Assay [11] has as its target Melanocortin receptor 3 (Homo sapiens) (UniProt P41968). The assay can be described thus: Agonist activity at human MC3 receptor at 100 uM to 5 mM.
Assay [12] addresses T4, Adenosine receptor A1 (Homo sapiens) (UniProt P30542).
T4 sequence (whole entry): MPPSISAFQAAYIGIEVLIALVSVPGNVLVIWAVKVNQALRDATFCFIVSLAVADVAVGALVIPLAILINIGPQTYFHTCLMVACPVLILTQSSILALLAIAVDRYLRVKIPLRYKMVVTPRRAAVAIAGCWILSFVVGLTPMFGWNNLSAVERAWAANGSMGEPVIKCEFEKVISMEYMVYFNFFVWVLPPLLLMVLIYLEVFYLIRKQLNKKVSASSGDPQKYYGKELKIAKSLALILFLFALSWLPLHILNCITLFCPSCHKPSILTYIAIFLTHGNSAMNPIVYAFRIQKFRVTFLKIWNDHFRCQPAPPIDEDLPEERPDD
The assay can be described thus: Agonist activity at human A1 receptor at 100 uM to 5 mM.

Chain of Melanocortin receptor 3 (Homo sapiens) (P41968 whole entry): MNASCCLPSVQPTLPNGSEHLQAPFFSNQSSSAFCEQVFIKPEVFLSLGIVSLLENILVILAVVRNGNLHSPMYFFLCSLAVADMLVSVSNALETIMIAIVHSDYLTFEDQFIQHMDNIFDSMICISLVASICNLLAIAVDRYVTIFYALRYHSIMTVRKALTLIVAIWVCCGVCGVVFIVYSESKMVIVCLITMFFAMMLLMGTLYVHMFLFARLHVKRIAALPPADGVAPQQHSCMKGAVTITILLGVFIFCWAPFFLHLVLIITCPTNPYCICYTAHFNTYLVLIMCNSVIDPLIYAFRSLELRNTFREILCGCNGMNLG
Chain of Neuromedin-U receptor 2 (Q9GZQ4 whole entry): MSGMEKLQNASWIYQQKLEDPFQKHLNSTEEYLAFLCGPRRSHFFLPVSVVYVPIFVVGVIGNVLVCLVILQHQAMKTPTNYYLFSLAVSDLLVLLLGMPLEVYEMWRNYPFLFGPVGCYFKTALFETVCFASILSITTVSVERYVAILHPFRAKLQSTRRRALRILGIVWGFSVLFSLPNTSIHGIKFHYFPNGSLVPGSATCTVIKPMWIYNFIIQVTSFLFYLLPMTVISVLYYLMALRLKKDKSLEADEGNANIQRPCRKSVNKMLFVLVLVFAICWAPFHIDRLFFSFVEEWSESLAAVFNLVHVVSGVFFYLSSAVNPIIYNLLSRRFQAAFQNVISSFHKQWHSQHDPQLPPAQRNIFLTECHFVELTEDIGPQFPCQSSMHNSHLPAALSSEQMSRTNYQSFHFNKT
Chain of D(1A) dopamine receptor (Homo sapiens) (P21728 whole entry): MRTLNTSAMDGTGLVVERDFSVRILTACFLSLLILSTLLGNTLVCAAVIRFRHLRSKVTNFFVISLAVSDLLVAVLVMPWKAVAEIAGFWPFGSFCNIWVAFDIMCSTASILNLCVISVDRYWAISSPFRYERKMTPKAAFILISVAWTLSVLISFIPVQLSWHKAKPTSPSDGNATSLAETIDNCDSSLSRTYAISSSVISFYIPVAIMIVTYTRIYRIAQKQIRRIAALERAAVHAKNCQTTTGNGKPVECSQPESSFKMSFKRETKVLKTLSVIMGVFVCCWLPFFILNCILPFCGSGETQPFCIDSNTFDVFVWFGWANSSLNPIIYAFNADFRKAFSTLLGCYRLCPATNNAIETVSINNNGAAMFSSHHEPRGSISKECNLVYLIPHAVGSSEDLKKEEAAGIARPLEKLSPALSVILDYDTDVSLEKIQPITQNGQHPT
Chain of Melanin-concentrating hormone receptor 1 (Homo sapiens) (Q99705 whole entry): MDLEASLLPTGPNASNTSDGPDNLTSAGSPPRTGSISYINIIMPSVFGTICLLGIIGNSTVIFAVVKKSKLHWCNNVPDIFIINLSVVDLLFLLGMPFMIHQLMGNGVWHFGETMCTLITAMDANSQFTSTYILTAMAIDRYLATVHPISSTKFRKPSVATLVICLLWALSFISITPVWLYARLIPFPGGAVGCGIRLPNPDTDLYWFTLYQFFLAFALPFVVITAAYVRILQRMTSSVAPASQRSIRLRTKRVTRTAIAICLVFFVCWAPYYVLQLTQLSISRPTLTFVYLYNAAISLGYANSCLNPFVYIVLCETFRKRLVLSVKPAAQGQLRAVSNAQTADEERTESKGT
Chain of Adrenocorticotropic hormone receptor (Homo sapiens) (Q01718 whole entry): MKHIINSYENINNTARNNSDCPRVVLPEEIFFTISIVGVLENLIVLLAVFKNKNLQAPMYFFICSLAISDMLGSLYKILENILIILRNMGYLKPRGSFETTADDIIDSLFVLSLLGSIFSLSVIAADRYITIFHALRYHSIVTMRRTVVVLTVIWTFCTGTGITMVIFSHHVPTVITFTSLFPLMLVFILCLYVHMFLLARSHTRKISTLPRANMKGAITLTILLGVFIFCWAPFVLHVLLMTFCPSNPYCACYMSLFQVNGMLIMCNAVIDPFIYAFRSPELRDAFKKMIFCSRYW
Chain of Adrenocorticotropic hormone receptor (Mus musculus) (Q64326 whole entry): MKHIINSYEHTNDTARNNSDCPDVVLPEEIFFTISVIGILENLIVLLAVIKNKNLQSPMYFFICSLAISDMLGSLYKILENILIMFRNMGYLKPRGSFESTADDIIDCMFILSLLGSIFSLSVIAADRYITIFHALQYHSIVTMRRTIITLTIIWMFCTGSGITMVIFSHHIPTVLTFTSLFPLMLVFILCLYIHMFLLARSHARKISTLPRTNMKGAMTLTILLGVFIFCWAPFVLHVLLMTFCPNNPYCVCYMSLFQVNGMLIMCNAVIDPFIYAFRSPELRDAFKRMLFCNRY
Chain of Melanocyte-stimulating hormone receptor (Mus musculus) (Q01727 whole entry, looked up): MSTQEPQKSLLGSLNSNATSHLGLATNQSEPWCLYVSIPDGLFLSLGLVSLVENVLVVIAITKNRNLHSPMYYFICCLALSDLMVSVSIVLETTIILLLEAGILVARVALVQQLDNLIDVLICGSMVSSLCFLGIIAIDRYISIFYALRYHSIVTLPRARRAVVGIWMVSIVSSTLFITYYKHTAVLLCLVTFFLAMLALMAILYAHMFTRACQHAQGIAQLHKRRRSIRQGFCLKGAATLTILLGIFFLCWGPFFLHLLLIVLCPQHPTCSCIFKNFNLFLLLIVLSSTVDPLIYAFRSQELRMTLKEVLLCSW
Chain of Melanocortin receptor 3 (Mus musculus) (P33033 whole entry): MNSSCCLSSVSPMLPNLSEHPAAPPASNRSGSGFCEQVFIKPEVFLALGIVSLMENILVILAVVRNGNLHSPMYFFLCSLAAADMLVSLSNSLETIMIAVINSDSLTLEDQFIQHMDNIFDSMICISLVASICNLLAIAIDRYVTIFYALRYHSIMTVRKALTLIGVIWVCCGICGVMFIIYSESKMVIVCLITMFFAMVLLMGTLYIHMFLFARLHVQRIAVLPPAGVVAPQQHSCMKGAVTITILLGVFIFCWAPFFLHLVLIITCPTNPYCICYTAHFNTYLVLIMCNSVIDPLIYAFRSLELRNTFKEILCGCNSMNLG
Chain of Melanocortin receptor 5 (Mus musculus) (P41149 whole entry): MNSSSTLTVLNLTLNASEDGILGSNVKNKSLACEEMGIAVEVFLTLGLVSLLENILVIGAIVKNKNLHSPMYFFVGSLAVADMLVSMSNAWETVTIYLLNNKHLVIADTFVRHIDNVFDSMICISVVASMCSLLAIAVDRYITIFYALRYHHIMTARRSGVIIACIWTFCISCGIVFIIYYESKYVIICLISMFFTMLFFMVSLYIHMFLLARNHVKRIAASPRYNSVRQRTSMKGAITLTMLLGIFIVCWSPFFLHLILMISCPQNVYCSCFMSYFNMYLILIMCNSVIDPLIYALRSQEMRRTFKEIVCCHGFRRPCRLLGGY

In the case of `O=c1c(OCCO)c(-c2cc(Br)ccc2F)oc2ccccc12`, the outcome in assay [1], in assay [2], in assay [3], in assay [4], in assay [5] and in assay [6] was inactive. Besides, the result in [7], in [8], in [9], in [10], in assay [11] and in assay [12] was inactive. In addition, on Neuromedin-U receptor 2 (read-out: EC50), the 50% effective concentration (EC50) came to 47 µM.
For the compound `O=c1cc(-c2ccccc2F)oc2ccccc12`, the result in assay [1], in [2], in [3], in assay [4], in assay [5] and in assay [6] was inactive. Also, the result in [7], in [8], in assay [9], in [10], in [11] and in [12] was inactive. Besides, on Neuromedin-U receptor 2 (hek293), the EC50 result is on record as “Not Active”.
With `O=c1cc(-c2ccc(O)cc2)oc2ccccc12`, the result in assay [1], in [2], in assay [3], in [4], in assay [5] and in assay [6] was inactive. Also, the result in [7], in [8], in assay [9], in [10], in assay [11] and in [12] was inactive. Moreover, the EC50 entry on Neuromedin-U receptor 2 (hek293) is “Not Active”.
Consider `COc1ccc(F)c(-c2oc3ccccc3c(=O)c2O)c1`, for which the result in assay [1], in assay [2], in assay [3], in [4], in assay [5] and in [6] was inactive. Besides, the outcome in assay [7], in assay [8], in assay [9], in assay [10], in assay [11] and in assay [12] was inactive. In addition, the EC50 on Neuromedin-U receptor 2 (read-out: EC50) was determined as 253 µM.
As to `CCN(CC)c1ccc(-c2oc3ccccc3c(=O)c2O)cc1`, the result in assay [1], in [2], in [3], in assay [4], in [5] and in assay [6] was inactive. Besides, the outcome in [7], in assay [8], in [9], in assay [10], in [11] and in assay [12] was inactive. At Neuromedin-U receptor 2 (hek293), the EC50 entry was “Not Active”.
Turning to `O=c1c(O)c(-c2cccc(Br)c2)oc2ccccc12`, the outcome in assay [1], in assay [2], in [3], in assay [4], in assay [5] and in assay [6] was inactive. Besides, the outcome in assay [7], in assay [8], in assay [9], in assay [10], in assay [11] and in assay [12] was inactive. Further, the EC50 entry at Neuromedin-U receptor 2 (hek293) is “Not Active”.
For `O=c1c(O)c(-c2c(F)cccc2Cl)oc2ccccc12`, the outcome in [1], in assay [2], in assay [3], in assay [4], in assay [5] and in [6] was inactive. The result in assay [7], in assay [8], in assay [9], in [10], in assay [11] and in assay [12] was inactive. Also, the EC50 entry at Neuromedin-U receptor 2 (hek293) is reported as “Not Active”.
As for `COc1cccc(-c2oc3ccccc3c(=O)c2O)c1`, the result in assay [1], in [2], in assay [3], in assay [4], in assay [5] and in [6] was inactive. In addition, the result in assay [7], in assay [8], in [9], in [10], in assay [11] and in [12] was inactive. Besides, the concentration giving a half-maximal response (EC50) result at Neuromedin-U receptor 2 (hek293) was “Not Active”.
For `O=c1c(O)c(-c2ccc(Br)cc2F)oc2ccccc12`, the result in [1], in [2], in assay [3], in assay [4], in assay [5] and in assay [6] was inactive. Also, the outcome in assay [7], in assay [8], in assay [9], in assay [10], in [11] and in [12] was inactive. Moreover, the EC50 at Neuromedin-U receptor 2 (read-out: EC50) is 73 µM.

A word on the EC50: it is the concentration that produces a half-maximal response.
